# Screens as filed in PubChem.
# A selection: hits, their analogues and other compounds. The true share with any hit is near 2.1%.
# FAS-TE inh: FAS thioesterase domain inhibitors, primary screen, biochemical, fluorescence intensity, uHTS; Fatty acid synthase (Homo sapiens), P49327; recombinant FAS-TE, OMFH fluorogenic substrate, fluorescence endpoint; inhibition, % at 15 µM; actives 0.67% (n = 360,000); AID 602261, 2012;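 active = compounds whose normalised, plate-corrected inhibition of enzyme fluorescence in the single-dose primary screen is 50% or more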;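 note: 0% = DMSO with enzyme and 100% = substrate without enzyme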
# Runt-SMMHC FRET: inhibitors of RUNX1 Runt–CBFb-SMMHC binding, primary screen, biochemical, FRET, Cerulean-Runt, Venus-CBFb-SMMHC, uHTS; actives 0.74% (n = 220,000); AID 1434, 2008; inhibition, % at 20 µM; Cerulean-Runt/Venus-CBFb-SMMHC FRET ratio 530/480, 1 h;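 active = mean inhibition across duplicate retests at 20 µM reaching about 50%, limit read from the data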;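 note: 0% = DMSO wells and 100% = wells with excess untagged CBFb-SMMHC; inhibitors lower the FRET ratio by blocking Runt binding to CBFb-SMMHC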
# Target sequence (Q01196 whole entry, looked up): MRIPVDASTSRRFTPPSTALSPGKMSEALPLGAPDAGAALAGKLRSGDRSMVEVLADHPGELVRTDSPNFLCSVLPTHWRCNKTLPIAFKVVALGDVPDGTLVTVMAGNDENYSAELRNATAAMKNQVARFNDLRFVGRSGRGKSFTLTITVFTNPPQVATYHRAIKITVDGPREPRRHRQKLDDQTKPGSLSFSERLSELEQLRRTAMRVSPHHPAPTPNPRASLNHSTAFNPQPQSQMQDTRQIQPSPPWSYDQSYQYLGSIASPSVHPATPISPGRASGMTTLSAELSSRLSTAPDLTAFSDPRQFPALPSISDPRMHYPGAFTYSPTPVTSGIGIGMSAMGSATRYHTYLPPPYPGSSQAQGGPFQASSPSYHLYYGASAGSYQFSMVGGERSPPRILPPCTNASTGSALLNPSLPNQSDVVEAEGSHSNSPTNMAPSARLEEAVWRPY
# Target sequence (Q13951 whole entry, looked up): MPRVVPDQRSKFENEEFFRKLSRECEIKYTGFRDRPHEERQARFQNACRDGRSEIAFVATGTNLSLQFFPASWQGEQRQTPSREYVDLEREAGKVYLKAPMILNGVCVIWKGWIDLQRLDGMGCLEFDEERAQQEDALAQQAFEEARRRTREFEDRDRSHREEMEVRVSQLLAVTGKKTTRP
# RanGTP-Imp inh: inhibitors of RanGTP-importin-beta interaction, primary screen, biochemical, FRET, CFP-Ran, YFP-importin-beta, homogeneous. AID 2216, 2009. Ran GTPase (GTP-bound) - importin-beta complex. inhibition, % (concentration not given with the values). cell-free CFP-Ran/YFP-importin-beta FRET ratio. actives 1.1% (n = 300,000);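 active = more than half of the replicate wells show a fall in the fluorescence ratio signal beyond about 16%, limit read from the data, passing the limit was not always enough; inconclusive = exactly half of the replicate wells pass the set limit; inactive = fewer than half of replicates pass the limit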;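 note: 0% = DMSO wells and 100% = Ran loaded with GDP instead of GTP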
# m-calpain inh: inhibitors of pig calpain II, primary screen, biochemical, fluorogenic peptide substrate, 1536-well; purified calpain II, 30 min; inhibition, % at 16 µM; actives 0.37% (n = 220,000); AID 1236, 2008;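 active = inhibition above about 50%, limit read from the data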
# Runt-CBFb FRET: inhibitors of RUNX1 Runt–CBFb binding, primary screen, biochemical, FRET, Cerulean-Runt, Venus-CBFb, uHTS. actives 0.46% (n = 220,000). Runt-related transcription factor 1 (Homo sapiens) + Core-binding factor subunit beta …. AID 1496, 2009. inhibition, % at 20 µM. Cerulean-Runt/Venus-CBFb FRET ratio 530/480, 1 h;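 active = inhibition over about 50% at 20 µM in the single-dose screen, limit read from the data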;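 note: 0% = DMSO wells and 100% = excess unlabeled CBFb competitor control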
#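 test system = Cerulean-tagged RUNX1 Runt domain (FRET donor) fusion protein | reagent = Venus-CBFb binding partner, 100 nM | incubation = protein complex preformed 1 h, compound exposure 1 h, room temperature, dark | detection = FRET fluorescence | read-out basis = loss of energy transfer signal | controls = 5 µM unlabeled CBFb as full-inhibition high control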
# Active calls of the source: *; i = inactive; ? = inconclusive; nt = no result given.
SMILES,FAS-TE inh,Runt-SMMHC FRET,RanGTP-Imp inh,m-calpain inh,Runt-CBFb FRET
N#CC1=C(N)Oc2cc(O)ccc2C1c1ccc2c(c1)OCO2 (stereo unspecified),10,90*,67*,24,21
O=C1C=Cc2ccccc2C1=O,nt,14,2,60*,10
CC1=NCCc2c1[nH]c1cc(O)ccc21,-145,nt,nt,nt,nt
Cc1cccn2c(=O)c3cc(C(=O)N4CCC5(CC4)OCCO5)n(C)c3nc12,-3,83*,3,i,29
Cn1ncc(Cl)c1C(=O)N1CCC2(CC1)OCCO2,-7,nt,-3,nt,nt
O=C(NCCN1CCOCC1)c1ccc(Cl)nc1,-9,2,-1,-25,0
O=c1[nH]c(=O)n(-c2ccccc2)c(O)c1/C=C/C=Nc1ccccc1,-6,60*,58*,-2,46
Cc1ccc(-n2c(O)c(/C=C/C=Nc3ccccc3)c(=O)[nH]c2=O)cc1,-16,66*,68*,14,19
CCCn1c(C(=O)c2ccccc2)nc2ccccc21,9,-2,-4,4,0
CCOC(=O)c1ccc2[nH]c(-c3ccc(S(=O)(=O)F)cc3)cc(=O)c2c1,-8,0,-3,-18,3
CCCCCn1c(=O)c(C(=O)Nc2nc3ccccc3[nH]2)c(O)c2ccccc21,-46,-1,2,-18,1
CCOP(=S)(OCC)SCCSCC,10,nt,nt,nt,nt
N#Cc1ccc(CN2Cc3ccccc3-n3nncc3C2)cc1,-7,nt,nt,nt,nt
CC(C)OCCCNC(=O)c1c(N)n(CC2CCCO2)c2nc3ccccc3nc12 (stereo unspecified),18,62*,103*,nt,74*
O=c1[nH]c(=O)n(C2CCCCC2)c(O)c1/C=C/C=Nc1ccccc1,-88,81*,61*,4,-3
C=CCn1c(O)c(/C=C/C=Nc2ccccc2)c(=O)[nH]c1=O,-13,77*,29*,25,39
Cc1cc(OCC(=O)N2CCCN(C)CC2)ccc1Cl,-4,nt,4,nt,nt
COc1ccc(Cn2c(N)c(C(=O)NCc3ccco3)c3nc4ccccc4nc32)cc1,14,100*,61*,i,49
CCOCCCn1c(N)c(C(=O)Nc2sc3c(c2C(=O)OC)CCCC3)c2nc3ccccc3nc21,0,137*,3,-252,41
COc1ccc(-n2c(O)c(/C=C/C=Nc3ccccc3)c(=O)[nH]c2=O)cc1,-6,51*,20*,-11,15
CC(C)c1ccc(-n2c(O)c(C=NCCN3CCNCC3)c(=O)[nH]c2=S)cc1,-5,nt,0,nt,nt
CCCCCCn1c(N)c(C(=O)NCCN2CCOCC2)c2nc3ccccc3nc21,11,62*,70*,i,28
CCOC(=O)C1CCCN(c2ccc([N+](=O)[O-])c3nonc23)C1 (stereo unspecified),0,-177,-2,60*,-62
CCN(CC)C(=O)c1ccc(NC(=O)COc2ccc(-c3nn(C)c(=O)c4ccccc34)cc2)cc1,-4,nt,4,nt,nt
CCOc1cc2c(cc1OCC)-n1cccc1C(c1cccc(F)c1)NC2 (stereo unspecified),7,nt,0,nt,nt
SMILES,FAS-TE inh,Runt-SMMHC FRET,RanGTP-Imp inh,m-calpain inh,Runt-CBFb FRET
NS(=O)(=O)c1ccc(N=Cc2c(O)n(-c3ccccc3)c(=O)[nH]c2=O)cc1,-3,-8,8,12,0
CC(C)CCOC(=O)c1c(N)n(CC2CCCO2)c2nc3ccccc3nc12 (stereo unspecified),14,65*,11,i,22
CSc1nnc(OC(=O)N(C)C)n1-c1ccc(Cl)cc1,-3,-4,4,1,1
FC(F)=C(F)CCSc1ncn[nH]1,-8,-1,1,-22,2
COCCCNC(=O)c1c(NC(=O)c2ccccc2)n(Cc2ccccc2)c2nc3ccccc3nc12,4,nt,?,nt,nt
CCCCn1c(N)c(C(=O)NCc2cccs2)c2nc3ccccc3nc21,24,76*,68*,-234,nt
CCCCCn1c(N)c(C(=O)NCCN2CCOCC2)c2nc3ccccc3nc21,7,94*,60*,i,1
COc1ccc(CCNC(=O)c2c(N)n(CCN3CCOCC3)c3nc4ccccc4nc23)cc1OC,9,46,55*,-187,19
Cc1ccc(N2C(=O)NC(=O)C3(Cc4ccccc4N4CCCC43)C2=O)cc1 (stereo unspecified),2,-4,20*,-50,2
COC(=O)C1=C(c2cc3ccccc3s2)C[C@@H]2CC[C@H]1N2C(=O)N1CCCC1,2,nt,-1,nt,nt
CCCCn1c(NS(=O)(=O)c2ccc(C)cc2)c(C(=O)OCC)c2nc3ccccc3nc21,7,58*,75*,-492,10
CC(C)(C)NC(=S)N1CCn2cccc2C1c1cccnc1 (stereo unspecified),-6,-2,-2,6,0
CCOP(=O)(Oc1ccccc1)c1c([N+](=O)[O-])cc(C(F)(F)F)cc1[N+](=O)[O-] (stereo unspecified),-2,nt,2,nt,nt
O=C1C(=Cc2ccccc2)N2CCC1CC2,2,nt,nt,nt,nt
Brc1ccc2c(c1)C(OC1CN3CCC1CC3)c1ccccc1CS2 (stereo unspecified),-2,6,0,-23,-1
CCCCn1c(N)c(C(=O)OCC2CCCO2)c2nc3ccccc3nc21 (stereo unspecified),3,106*,?,i,41
CCCCOC(=O)c1ccccc1N,4,nt,nt,nt,nt
COCC(C)OC(=O)c1c(N)n(Cc2ccco2)c2nc3ccccc3nc12 (stereo unspecified),-17,74,10,i,nt
Cc1nn(Cc2ccccc2)c(C)c1C(=O)NCc1ccccc1,-2,-1,-6,-3,-1
CC(C)CCn1c(N)c(C(=O)OCC2CCCO2)c2nc3ccccc3nc21 (stereo unspecified),6,82*,?,i,38
CCOC(=O)c1cccc(C2=C(CNC(=O)c3cccnc3)[C@H]3CC[C@@H](C2)N3Cc2ccccc2)c1,-9,nt,nt,nt,nt
CCCCOCCCn1c(N)c(C(=O)OCCOC)c2nc3ccccc3nc21,1,103*,?,i,44
Clc1ccc(COC(Cn2ccnc2)c2ccc(Cl)cc2Cl)c(Cl)c1 (stereo unspecified),22,-4,-4,58*,-4
